What is called MIC is the smallest concentration in the dilution series that meets the test's criterion for growth inhibition. A higher MIC goes with a less susceptible organism. The term IC50 denotes the midpoint of a concentration-inhibition curve. A low value points to inhibition by little substance.

Molecules are shown by their SMILES. In brackets after ≈: the same amount, converted by molar mass.

In assay [1] the test system is Escherichia coli. Kind of assay: Inhibition of Escherichia coli DdlB assessed as residual activity at 500 uM. The method, boiled down: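 Endpoint phosphate-release assay using purified DdlB with 500 µM test compound, 700 µM D-Ala, 500 µM ATP, in 38.5 mM Hepes pH 8.0 with MgCl2, (NH4)2SO4 and 5% DMSO. Run 30 min at 37 °C, then Biomol reagent and A650 read. Residual activity relative to an uninhibited assay. Mean of two independent experiments.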

In assay [2] the test system is Escherichia coli. Put plainly: Antibacterial activity against acrAB deficient Escherichia coli 1411. It is filed as functional. In short, it runs like this:
(§1)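 Broth microdilution MIC in IsoSensitest broth; inoculum 10⁴ cells per mL for E. coli, 10⁶ cells per mL for S. aureus. Compounds in 2-fold dilution series prepared in 50% DMSO. Incubated 16 h at 37 °C with OD600 read every 10 min, shaken 30 s before each read. MIC = lowest concentration preventing growth.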

Another assay has as its system Staphylococcus aureus. Kind of assay: Antibacterial activity against Staphylococcus aureus 8325-4. It is filed as functional. The method, boiled down: as §1
The subject of assay [3] is Escherichia coli. Put plainly: Antibacterial activity against Escherichia coli 1411. It is filed as functional. The method, boiled down: as §1
Assay [4] can be described thus: Inhibition of Escherichia coli DdlB. The method, boiled down: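 Purified E. coli DdlB in 38.5 mM Hepes pH 8.0, 3.25 mM MgCl2, 6.5 mM (NH4)2SO4, 700 µM D-Ala, 500 µM ATP, 5% DMSO, with a range of inhibitor concentrations. Incubated 30 min at 37 °C. Released phosphate detected by Biomol reagent, A650 after 5 min. IC50 taken from residual activity versus no-inhibitor control. Means of two independent experiments.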

For `CCOC(=O)/N=N/C(=O)Nc1ccc(F)cc1`, in the assay with Escherichia coli [1], the Activity came out at 37%.

Take `COC(=O)NNC(=O)NCCCl`: the Activity in the assay with Escherichia coli [1] stood at 5%.

`COC(=O)/N=N/C(=O)NCCCl`: the Activity in the assay with Escherichia coli [1] amounted to 7%.

Turning to `CCOC(=O)NNC(=O)Nc1ccccc1`, in the assay with Escherichia coli [1], the Activity came out at 1%.

`N[C@@H]1CONC1=O` [CYCLOSERINE]: the MIC is 16 µg/mL (≈ 157 µM) with Escherichia coli [2], 32 µg/mL (≈ 313 µM) in the assay on Staphylococcus aureus and 16 µg/mL (≈ 157 µM) against Escherichia coli [3]. This compound also returned an IC50 in assay [4] of 314 µM.

Consider `CCOC(=O)/N=N/C(=O)Nc1ccc([N+](=O)[O-])cc1`, for which the Activity in the assay with Escherichia coli [1] worked out at 40%.

`O=C(/N=N/C(=O)NCc1ccccn1)NCCCl`: the MIC with Escherichia coli [2], in the assay with Staphylococcus aureus and against Escherichia coli [3] was > 256 µg/mL throughout. Further, the IC50 in assay [4] was found to be 119 µM.

In the case of `O=C(/N=N/C(=O)Nc1ccccc1)NCc1ccccn1`, the MIC against Escherichia coli [2], against Staphylococcus aureus and in the assay with Escherichia coli [3] was 64 µg/mL (≈ 226 µM) throughout. Besides, the IC50 in assay [4] amounted to 111 µM.

In the case of `CCOC(=O)NNC(=O)Nc1ccc([N+](=O)[O-])cc1`, the Activity with Escherichia coli [1] came out at 1%.

`O=C(NCc1cccnc1)NNC(=O)Nc1cccc(Cl)c1`: in the assay with Escherichia coli [1], the Activity was found to be 3%.

Take `O=C(/N=N/C(=O)Nc1ccccc1)NCc1cccnc1`: the MIC against Escherichia coli [2] was 64 µg/mL (≈ 226 µM); in the assay with Staphylococcus aureus, 128 µg/mL (≈ 452 µM); in the assay with Escherichia coli [3] it was 64 µg/mL (≈ 226 µM). The compound also came in with an IC50 in assay [4] of 36 µM.

On to `CC(C)c1ccc(NC(=O)/N=N/C(=O)NCCCl)cc1`, for which the MIC in the assay with Escherichia coli [2], against Staphylococcus aureus and against Escherichia coli [3] was > 256 µg/mL throughout. In assay [4], this compound registered an IC50 of 49 µM.

In the case of `O=C(/N=N/C(=O)NCc1ccncc1)NCCCl`, the MIC with Escherichia coli [2] was 128 µg/mL (≈ 475 µM); in the assay on Staphylococcus aureus it was > 256 µg/mL; against Escherichia coli [3], 128 µg/mL (≈ 475 µM). Also, the midpoint of inhibition in assay [4], the IC50, lay at 236 µM.

In the case of `CCOC(=O)/N=N/C(=O)Nc1ccccc1`, the Activity in the assay on Escherichia coli [1] was 1%.

Take `O=C(/N=N/C(=O)Nc1cccc(Cl)c1)NCc1cccnc1`: the MIC against Escherichia coli [2] worked out at 64 µg/mL (≈ 201 µM); against Staphylococcus aureus it was 256 µg/mL (≈ 806 µM); with Escherichia coli [3], 64 µg/mL (≈ 201 µM). Besides, 15 µM corresponded to half-maximal inhibition in assay [4] (IC50).

As for `CN(C)CCNC(=O)NNC(=O)Nc1ccccc1`, in the assay with Escherichia coli [1], the Activity amounted to 2%.

For the compound `O=C(/N=N/C(=O)NCCCl)NCCCl`, the MIC in the assay on Escherichia coli [2], with Staphylococcus aureus and against Escherichia coli [3] was > 256 µg/mL each time. This compound also yielded an IC50 in assay [4] of 133 µM.

In the case of `CCOC(=O)/N=N/C(=O)Nc1cccc(Cl)c1`, the Activity with Escherichia coli [1] worked out at 33%.

Consider `CCOC(=O)NNC(=O)Nc1ccc(F)cc1`, for which the Activity with Escherichia coli [1] was 0%.

Regarding `CN(C)CCNC(=O)/N=N/C(=O)Nc1ccccc1`, the IC50 in assay [4] was > 500 µM.

For the compound `O=C(/N=N/C(=O)NC1CCCCC1)NCc1ccncc1`, the MIC is 256 µg/mL (≈ 885 µM) against Escherichia coli [2], 128 µg/mL (≈ 442 µM) against Staphylococcus aureus and 256 µg/mL (≈ 885 µM) in the assay on Escherichia coli [3]. Also, the concentration for half-maximal inhibition (IC50) in assay [4] was determined as 121 µM.

In the case of `CCC(C)c1ccc(NC(=O)/N=N/C(=O)NCCCl)cc1` (stereo not drawn), the MIC with Escherichia coli [2], in the assay with Staphylococcus aureus and against Escherichia coli [3] was > 256 µg/mL in each case. In assay [4], this compound registered an IC50 of 25 µM.

Take `O=C(/N=N/C(=O)Nc1ccccc1)NCc1ccncc1`: the minimal inhibitory concentration (MIC) is 32 µg/mL (≈ 113 µM) with Escherichia coli [2], 128 µg/mL (≈ 452 µM) with Staphylococcus aureus and 64 µg/mL (≈ 226 µM) against Escherichia coli [3]. The compound also yielded an IC50 in assay [4] of 106 µM.

As to `CC(C)(C)c1ccc(NC(=O)/N=N/C(=O)NCc2ccncc2)cc1`, the IC50 in assay [4] was > 500 µM.

Consider `O=C(NCc1cccnc1)NNC(=O)Nc1ccccc1`, for which the Activity with Escherichia coli [1] was 0%.

For `CC(C)(C)OC(=O)/N=N/C(=O)NCCCl`, the Activity in the assay with Escherichia coli [1] came out at 7%.

On to `O=C(/N=N/C(=O)Nc1cccc(Cl)c1)NCc1ccncc1`, for which the MIC in the assay on Escherichia coli [2], against Staphylococcus aureus and against Escherichia coli [3] was 64 µg/mL (≈ 201 µM) in each case. Also, the 50% inhibitory concentration (IC50) in assay [4] stood at 33 µM.

Take `COC(=O)NNC(=O)NC1CCCCC1`: in the assay on Escherichia coli [1], the Activity is 1%.

Turning to `O=C(/N=N/C(=O)NCc1cccnc1)NCc1cccnc1`, the MIC against Escherichia coli [2], in the assay with Staphylococcus aureus and in the assay with Escherichia coli [3] was > 256 µg/mL throughout. The compound further registered an IC50 in assay [4] of 123 µM.

Consider `CCOC(=O)NNC(=O)Nc1cccc(Cl)c1`, for which, in the assay with Escherichia coli [1], the Activity worked out at 0%.

As for `O=C(/N=N/C(=O)Nc1ccc(F)cc1)NCc1ccncc1`, the MIC in the assay on Escherichia coli [2] turned out to be 64 µg/mL (≈ 212 µM); with Staphylococcus aureus it was 128 µg/mL (≈ 425 µM); in the assay on Escherichia coli [3], 64 µg/mL (≈ 212 µM). This compound also registered an IC50 in assay [4] of 73 µM.

These data come from ChEMBL document CHEMBL1139126, “Diazenedicarboxamides as inhibitors of D-alanine-D-alanine ligase (Ddl)” (Bioorg Med Chem Lett, 2007).
